Sampled rows, rich in hits. Any-hit rate of the full collection: about 1.6%.
Arr AP2 block = inhibitors of human beta-arrestin and AP2 interaction. 340,000 tested, 0.31% active. inhibition, % at 10 µM. AID 504490. FITC-arrestin peptide / GST-AP2 beads, flow cytometry; AP2 beta2 appendage carries R879A mutation;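 active means inhibition above a set limit, near 3 SD of compounds lacking own fluorescence, cut at about 54% in these data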;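 further: plate controls were DMSO wells for no effect and 5 µM unlabelled arrestin peptide for full effect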
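Material – AP2 appendage R879A on GSH beads · Buffer or medium – PBS with 0.05% Tween 20 and 0.1% BSA · Probe or stimulus – fluorescein-tagged arrestin peptide at 50 nM final · Incubation – compound with beads 12 min RT, then probe 1 h RT · Detection – high-throughput flow cytometry of beads, ex 488, em 535 nm · Evaluation – percent response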
MT1-MMP act inh = blocks activation of human MT1-MMP | 360,000 tested, 0.061% active | GFP/RFP ratio change, % at 20 µM | HT1080 RFP-PRO-GFP cells, GFP/RFP ratio fluorescence, overnight; percent of plate control window, DMSO zero | P50281;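 active means GFP/RFP ratio change of at least 30% with cell ATP level not reduced by more than half and red fluorescence within 50% of control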
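Test system: HT1080 cells expressing an RFP-PRO-GFP fluorescent reporter construct / Compound dosing: single-point 20 µM compound, 1% DMSO / Schedule: cells overnight before dosing, compound overnight, 37 °C, 5% CO2 / Evaluation: GFP/RFP fluorescence ratio / Control set: DMSO and RFP-L50D-GFP cell wells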
Rin1 Abl inh = inhibitors of human Rin1-Abl protein interaction | P00519+Q13671 | TR-FRET Rin1/Abl binding, biochemical | inhibition, % at 7.35 µM | 360,000 tested, 0.4% active | AID 588664; in the data active means inhibition above about 5%, passing the limit was not always enough
TbMetRS inhib = blocks T. brucei methionyl-tRNA synthetase activity; inhibition, % at 11.9 µM; 360,000 tested, 0.4% active; AID 624268; purified T. brucei MetRS, ATP depletion, Kinase-Glo luminescence;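 active means inhibition above a per-plate cutoff of the control wells' mean inhibition plus 3 SD, cut at about 5.5% in these data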;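 further: 0% = DMSO wells median and 100% = median of wells with control inhibitor compound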
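Assay system: T. brucei methionyl-tRNA synthetase, purified | Medium: HEPES buffer with MgCl2, KCl, DTT, spermine, BSA, pyrophosphatase | Compound: 11.9 µM single point | Incubation: 15 min enzyme-compound preincubation, 2 h reaction, 10 min detection, 25 °C | Measured by: Kinase-Glo luciferase luminescence reporting remaining unconsumed ATP | Measure: % inhibition normalized to control-well medians | Replication: Singlicate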
SKN-1 block = blocks SKN-1 activity in C. elegans. C. elegans VP596 Pgst-4::GFP/RFP ratio, acrylamide-induced, 24 h. inhibition, % at 21.8 µM. 360,000 tested, 0.49% active. AID 624304;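 active means interference check ratio from 0.5 to 1.5 plus GFP to RFP signal ratio inhibition reaching or exceeding a fixed threshold, cut at about 30% in these data, passing the limit was not always enough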
Active calls of the source: *; / = not tested or not shown.

SMILES	Arr AP2 block	MT1-MMP act inh	Rin1 Abl inh	TbMetRS inhib	SKN-1 block
CC1=C(C(=O)N(C)C)CC(CC(=O)NCCCN(C)C)C(=O)N1Cc1ccccc1 (stereo not given)	/	-0.7	0.8	-0.8	-0.4
CCn1c(C)c(C)c2cc(C(=O)N3CCc4ccccc4C3)ccc21	-6.4	-5.3	5.2	-0.8	42.2*
CCN(CC)c1ccc(C=C2C(=O)OC3(CCCCC3)OC2=O)cc1	4.4	0.7	-1.8	-0.2	33.1
COCCCn1c(=O)c2ccccc2n(Cc2cccc(C)c2)c1=O	-9.4	-0.7	0.7	-0.2	39.6*
FC(F)(F)c1cc(-c2cccs2)nc(-n2cc(Br)cn2)n1	-4.0	0.1	-2.0	-0.1	45.2*
O=C(Nc1nccs1)c1ccc(-c2ccccc2Cl)o1	3.5	5.0	-1.7	-0.9	52.7*
COc1cccc(CN2CCC2(C)C(=O)NCc2cccc(C(F)(F)F)c2)c1OC (stereo not given)	/	1.7	1.0	-0.1	13.9
Cn1/c(=N/N=C/c2ccccn2)sc2ccccc21	-32.1	3.0	-0.6	-0.1	42.1*
O=C(Nc1ccc2oc(-c3cccnc3)nc2c1)c1ccc(Br)o1	10.3	0.0	0.7	-0.9	35.5*
c1ccc(SCc2nc3ccccc3[nH]2)cc1	0.9	0.3	3.5	6.5*	18.3
CC1(C(=O)NS(=O)(=O)c2cccc(C#N)c2)CCN1C(=O)Cc1cc(F)ccc1F (stereo not given)	/	-0.1	-3.1	0.6	17.9
O=C(COC(=O)c1ccc(Cl)nc1)NCc1ccc(F)cc1	-10.0	-6.5	-0.2	-0.3	12.2
C=CCNc1ncnc2sc(SC)nc12	13.8	-3.1	-8.1	-0.4	49.8*
Cc1ccc(Nc2nc(CSc3nnc(-c4cccs4)o3)cs2)cc1	34.8	1.6	0.5	-1.7	35.0*
COc1ccc(/C=C/C(=O)OCC(=O)NCCc2ccccc2)c(OC)c1	-11.1	-3.6	-2.6	-0.1	-5.4
Brc1ccc(OCc2cn3ccccc3n2)cc1	4.6	4.8	-1.6	0.1	47.7*
CCOC(=O)Nc1nc(-c2ccc(Cl)cc2Cl)cs1	-6.7	-0.9	1.2	0.6	57.1*
COCC(=O)N1C[C@@H](C)[C@@H](OC)CN(C)C(=O)c2ccc(NC(=O)c3cnccn3)cc2OC[C@H]1C	/	3.2	/	-0.9	3.8
CC1(C(=O)NCc2ccccc2)CN(S(C)(=O)=O)CC(=O)N1CCCN1CCOCC1 (stereo not given)	/	-0.3	/	-0.1	6.1
CN(C)c1ccc(/C=N/NC(=O)CN(c2ccccc2Cl)S(C)(=O)=O)cc1Br	4.4	-1.3	-5.8	-1.0	35.5*
COc1ccccc1N1CCN(CC(=O)Nc2ccc3c(c2)OCCO3)CC1	23.9	3.0	-0.1	0.6	-22.5
COc1ccc(/C=C/C(=O)OCC(=O)NCc2ccccc2Cl)cc1OC	12.1	1.9	-1.4	-0.1	8.3
O=C(Nc1ccc(-c2nc3cccnc3s2)cc1)c1ccco1	-0.3	-0.7	-2.5	-0.6	46.1*
CCCNC(=O)COC(=O)c1[nH]c(C)c(C(=O)OCC)c1C	-10.2	1.8	-3.2	-0.3	35.4*
Fc1ccc(OCc2nc(-c3cccs3)no2)cc1	13.3	3.2	4.2	-1.0	38.6*
SMILES	Arr AP2 block	MT1-MMP act inh	Rin1 Abl inh	TbMetRS inhib	SKN-1 block
Cc1c(Cl)cccc1NC(=O)CC1SCCNC1=O (stereo not given)	-4.7	-7.8	4.4	-1.4	21.6
COc1cc(C2Nc3cccc4cccc(c34)N2)ccc1OC(C)=O	50.7	31.2*	0.6	-0.2	-18.2
N#C/C(=C/c1ccco1)c1nc2ccccc2s1	1.1	-12.3	2.9	0.2	85.8*
CN(C)CCNC(=O)C1Cc2c(-c3ccccc3Oc3ccccc3)ccnc2O1 (stereo not given)	/	2.4	0.9	-0.1	-3.9
O=C(C[C@H]1CC[C@@H]2[C@H](COC[C@H](O)CN2C(=O)c2cnccn2)O1)NCc1ccc(Cl)cc1	/	0.5	/	-0.7	4.2
O=C(NCc1ccccc1)C(C1CC1)n1c(Cc2cc(F)cc(F)c2)nc2ccccc21 (stereo not given)	/	-2.8	/	-0.5	-11.5
O=C(Nc1nccs1)c1ccc(-c2ccc(Cl)cc2)o1	23.2	3.6	-2.0	-0.6	41.0*
N#CC(C#N)=C(N)/C(C#N)=C/c1cc(O)c(O)c(O)c1	43.2	-17.8	-1.0	0.9	92.9*
Cc1cc(C)n(-c2ccc(C(=O)Oc3ccc4c(c3)OCO4)cc2)n1	-0.7	-9.7	-0.8	-0.6	37.0*
CCc1nc2c(OCCOc3ccc(F)cc3)cccn2c1N(C)C(=O)c1ccco1	/	-0.3	-4.8	0.2	14.8
COC(=O)[C@]12CCCCC=C1N(Cc1ccc(Cl)cc1Cl)C(=O)[C@H](CC(=O)N1CCN(C(=O)c3ccco3)CC1)C2	/	-0.8	/	-1.3	3.4
CCc1nc2ccccc2n1CC(=O)N(C(C)CC)C1CCS(=O)(=O)C1 (stereo not given)	-3.0	-2.5	-2.4	0.2	46.7*
Nc1cccc2cc(S(=O)(=O)O)ccc12	1.1	3.7	1.0	0.1	51.0*
O=C(O)COc1ccccc1C=NNC(=O)c1ccccc1NS(=O)(=O)c1cccs1	-25.9	-6.5	-0.2	-0.1	1.3
CCN1CCN(c2cc(C)c3cc(NC(=S)N4CCCCC4)ccc3n2)CC1	24.1	2.1	-4.2	0.0	37.5*
Cc1cc(N2CCN(C(c3ccnc4ccccc34)c3nnnn3-c3c(C)cccc3C)CC2)c2ccccc2n1 (stereo not given)	/	-3.0	/	-0.3	-2.7
CC(=O)NC(c1cccc([N+](=O)[O-])c1)c1ccc2cccnc2c1O (stereo not given)	23.4	13.0	3.7	-0.2	2.4
COCCCNC(=O)c1cn(CC(C)C)c(=O)c2c1c1ccccc1n2C	9.9	2.4	-6.0	-0.8	50.4*
C/C(CC(=O)Nc1ccc(C)c(Cl)c1)=N\NC(=O)Cc1ccccc1	25.4	0.1	-4.1	-1.0	-2.9
COCCCN1C(=O)C(CC(=O)NCc2cccs2)CC(C(=O)N(C)C)=C1C (stereo not given)	/	6.2	-3.0	-0.7	16.2
Cc1cccc(NC(=O)c2ccc3c(c2)C(=O)N(c2ccccc2C)C3=O)n1	27.7	-1.5	4.8	0.3	43.0*
N#Cc1nc(N2CCOCC2)nc(N2CCOCC2)n1	12.7	1.9	-1.2	-0.4	36.1*
CC(=O)Nc1ccc(NC(=O)C(NC(=O)c2ccc(Cl)cc2)C(C)C)cc1 (stereo not given)	/	-0.4	-2.2	-0.1	0.3
COC(=O)N(C)C[C@@H]1OCc2cnnn2CCCC(=O)N([C@H](C)CO)C[C@H]1C	/	9.5	-4.6	-1.1	5.3
Fc1ccc(-c2nc(-c3cnccn3)no2)c(Cl)c1	6.2	-1.0	0.3	-0.3	37.8*
SMILES	Arr AP2 block	MT1-MMP act inh	Rin1 Abl inh	TbMetRS inhib	SKN-1 block
COc1ccc(CNC(C)C2COc3ccccc3O2)c(OC)c1 (stereo not given)	5.6	-4.4	-0.2	-1.6	36.6*
OCCCNc1ncnc2c1ncn2[C@H]1CN(Cc2cccs2)C[C@@H](CO)O1	/	-1.7	1.5	-0.2	8.7
CCOc1cc(/C=C2/C(=O)N(c3ccccc3)N=C2C)ccc1OC(=O)c1cccs1	30.8	12.0	11.9*	-0.1	6.2
CC(=O)Nc1cccc(OCC(=O)NS(=O)(=O)c2ccc(Cl)cc2)c1	6.2	-2.2	-1.2	-0.1	35.4*
COc1cccc(N2CCN(C(=O)c3cccc(NC4=NC5CS(=O)(=O)CC5S4)c3)CC2)c1 (stereo not given)	1.0	-0.2	1.1	-0.3	14.0
Cc1ccc(C)c(N=Nc2ccc(O)c3ncccc23)c1	102.9*	12.9	-0.5	-0.7	1.8

Bioassay records as filed in PubChem BioAssay.
